In ChEMBL document CHEMBL1124009 (J Med Chem, 1988):
Blank lines part the entries; values can stand above or below the compound they belong to. Positions of bridges follow the written chain, without caps; N, C: chain ends. Non-standard residues stand in square brackets, D forms with d. Residues, ends and D or L forms follow the SMILES beside them. Tic = O=C(O)[C@@H]1Cc2ccccc2CN1; dTic = O=C(O)[C@H]1Cc2ccccc2CN1; Pen = CC(C)(S)[C@H](N)C(=O)O

Legend:
Somatostatin receptor = experiment: Binding affinity in competition with [125I]- CGP-23996 in somatostatin receptor binding to rat brain membrane
Outline: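 Rat whole-brain membranes (adult male Sprague–Dawley) at 1.0% final tissue were incubated with 0.2 nM [125I]CGP 23,996 and analogues at 100–0.3 μM. Buffer was 50 mM Tris pH 7.4 with 2.0 mg/mL BSA, 20 μg/mL bacitracin and 5 mM MgCl2. Incubation ran 1 h at 37 °C and ended by rapid filtration through BSA-soaked GF/B filters.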

[1] = biological target: Opioid receptors; mu & delta (Rattus norvegicus) (UniProt P33533+P33535); experiment: Ratio of selective binding affinity of mu receptor to that of delta opioid receptor; format: protein assay
Chain of Opioid receptors; mu & delta (Rattus norvegicus) (P33533 whole entry, looked up): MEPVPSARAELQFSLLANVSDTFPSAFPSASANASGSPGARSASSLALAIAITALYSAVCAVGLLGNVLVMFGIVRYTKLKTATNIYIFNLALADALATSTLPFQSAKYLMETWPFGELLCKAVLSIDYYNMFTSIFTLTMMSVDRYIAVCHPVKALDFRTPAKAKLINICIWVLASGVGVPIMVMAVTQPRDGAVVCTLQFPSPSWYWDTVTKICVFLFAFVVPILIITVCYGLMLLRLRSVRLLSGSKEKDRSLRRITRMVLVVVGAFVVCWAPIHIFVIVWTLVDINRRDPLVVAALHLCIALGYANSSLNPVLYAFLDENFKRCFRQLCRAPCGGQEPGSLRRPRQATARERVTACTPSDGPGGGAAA
Chain of Opioid receptors; mu & delta (Rattus norvegicus) (P33535 whole entry, looked up): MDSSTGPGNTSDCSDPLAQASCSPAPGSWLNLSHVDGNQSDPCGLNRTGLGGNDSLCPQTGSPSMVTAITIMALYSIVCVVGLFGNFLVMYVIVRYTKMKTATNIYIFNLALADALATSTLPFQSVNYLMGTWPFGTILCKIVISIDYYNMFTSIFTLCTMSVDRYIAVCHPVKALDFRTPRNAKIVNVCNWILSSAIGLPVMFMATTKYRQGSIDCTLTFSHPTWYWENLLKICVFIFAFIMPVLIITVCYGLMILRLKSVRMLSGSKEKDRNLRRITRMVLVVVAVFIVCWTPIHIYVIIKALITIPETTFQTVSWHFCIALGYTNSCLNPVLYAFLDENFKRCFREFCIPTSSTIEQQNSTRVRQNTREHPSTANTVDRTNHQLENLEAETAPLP

[2] = Ratio of selective binding affinity of mu receptor to that of somatostatin receptor
[3] = biological target: Delta-type opioid receptor (Rattus norvegicus, UniProt P33533); experiment: Binding affinity in competition with [3H]- DPDPE in Opioid receptor delta 1 binding to rat brain membrane
Chain of Delta-type opioid receptor (P33533 whole entry): as the sequence (P33533 whole entry, looked up) above
Outline: (§1)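 Brains (minus cerebellum) of male Sprague–Dawley rats (200–250 g) were homogenized, preincubated 30 min at 25 °C and centrifuged twice at 43000g. Homogenate at 0.5% final was incubated with 0.5 nM [3H]CTOP (μ) or 1.0 nM [3H]DPDPE (δ) in 50 mM Tris-HCl pH 7.4 with 5 mM MgCl2, BSA 1 mg/mL and 100 μM PMSF, 120 min at 25 °C, in duplicate. Nonspecific binding was taken with 1 μM naloxone; bound label was filtered and scintillation counted; curves were fit by nonlinear least squares.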

Mu-type opioid receptor = Mu-type opioid receptor (Rattus norvegicus, UniProt P33535); experiment: Binding affinity in competition with [3H]- CTOP in Opioid receptor mu 1 binding to rat brain membrane; outline: as §1
Chain of Mu-type opioid receptor (P33535 whole entry): as the sequence (P33535 whole entry, looked up) above

Cavia porcellus [4] = species on record: Cavia porcellus; experiment: Negative logarithm of antagonist concentration that requires doubling of agonist concentration to induce original agonist response; settings: read-out: pA2 (converted)
Cavia porcellus [5] = species on record: Cavia porcellus; experiment: Intrinsic agonist activity in guinea Pig Ileum (GPI) was determined; format: functional; settings: filed as agonist
Outline: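 Longitudinal muscle–myenteric plexus strips of ileum from male Hartley guinea pigs (200–500 g) sat in Krebs–bicarbonate at 37 °C under 95% O2/5% CO2 at 1 g tension. Strips were field-stimulated at 0.1 Hz with 0.4-ms supramaximal pulses, and isometric twitches were recorded. Agonist action was taken as twitch inhibition. pA2 came from PL017 (μ agonist) dose–response curves without and with several antagonist concentrations.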

[6] = biological target: Mu-type opioid receptor (Rattus norvegicus) (UniProt P33535); experiment: Percentage inhibition in competition with [3H]- CTOP in Opioid receptor mu 1 binding to rat brain membrane at 10000 nM
Chain of Mu-type opioid receptor (Rattus norvegicus) (P33535 whole entry): as the sequence (P33535 whole entry, looked up) above

Structure (SMILES): CC(C)[C@H](NC(=O)[C@H]1NC(=O)[C@H]([C@@H](C)O)NC(=O)[C@H](CCCCN)NC(=O)[C@H](Cc2c[nH]c3ccccc23)NC(=O)[C@H](Cc2ccc(O)cc2)NC(=O)[C@@H](NC(=O)[C@H]2Cc3ccccc3CN2)CSSC1(C)C)C(N)=O
- IC50 (Somatostatin receptor): 1.992 µM
- Ratio [1]: 46
- Ratio [2]: 43

Structure (SMILES): C[C@@H](O)[C@H](NC(=O)[C@H]1NC(=O)[C@H](CC(N)=O)NC(=O)[C@H](Cc2ccccc2)NC(=O)[C@@H](NC(=O)[C@@H](N)Cc2ccc(O)cc2)CSSC1(C)C)C(N)=O
- IC50 (Somatostatin receptor): >= 10000 nM
- Ratio [1]: > 1.3
- Ratio [2]: > 1.3

Structure (SMILES): C[C@@H](O)[C@H](NC(=O)[C@H]1NC(=O)[C@H]([C@@H](C)O)NC(=O)[C@H](CCCN=C(N)N)NC(=O)[C@@H](Cc2c[nH]c3ccccc23)NC(=O)[C@H](Cc2ccc(O)cc2)NC(=O)[C@@H](NC(=O)[C@H]2Cc3ccccc3CN2)CSSC1(C)C)C(N)=O (H-[dTic]CY[dW]RT[Pen]T-NH2; disulfide 2-7)
- IC50 [3]: 1.27 µM
- IC50 (Mu-type opioid receptor): 1.2 nM
- Kb (Cavia porcellus [4]): 2.04 nM

Structure (SMILES): C[C@@H](O)[C@H](NC(=O)[C@H]1NC(=O)[C@H]([C@@H](C)O)NC(=O)[C@H](CCCCN)NC(=O)[C@H](Cc2c[nH]c3ccccc23)NC(=O)[C@H](Cc2ccc(O)cc2)NC(=O)[C@@H](NC(=O)[C@@H](N)Cc2ccccc2)CSSC1(C)C)C(N)=O
- IC50 (Somatostatin receptor): 1.462 µM
- Ratio [1]: 312
- Ratio [2]: 395

Structure (SMILES): C[C@@H](O)[C@@H]1NC(=O)[C@H](CCCN)NC(=O)C(Cc2c[nH]c3ccccc23)NC(=O)[C@H](Cc2ccc(O)cc2)NC(=O)[C@@H](NC(=O)[C@H](N)Cc2ccccc2)CSSC(C)(C)[C@@H](C(N)=O)NC1=O (stereo in doubt)
- Ratio [1]: > 53
- Ratio [2]: 253

Structure (SMILES): C[C@@H](O)[C@@H]1NC(=O)[C@H](CCCCN)NC(=O)C(Cc2c[nH]c3ccccc23)NC(=O)[C@H](Cc2ccc(O)cc2)NC(=O)[C@@H](NC(=O)[C@H](N)Cc2ccccc2)CSSC(C)(C)[C@@H](C(=O)N[C@@H](CC(=O)O)C(N)=O)NC1=O (stereo in doubt)
- Ratio [1]: > 2.9
- Ratio [2]: 2.4

Structure (SMILES): C[C@@H](O)[C@H](NC(=O)[C@H]1NC(=O)[C@H](CCCCN)NC(=O)C(Cc2c[nH]c3ccccc23)NC(=O)[C@@H](Cc2ccc(O)cc2)NC(=O)[C@@H](NC(=O)[C@H]2Cc3ccccc3CN2)CSSC1(C)C)C(N)=O (stereo in doubt)
- Ratio [1]: > 1
- Ratio [2]: 1.5

- IC50 (Somatostatin receptor): 34.336 µM
- Ratio [1]: 1060
- Ratio [2]: 28600
Structure (SMILES): C[C@@H](O)[C@H](NC(=O)[C@H]1NC(=O)[C@H]([C@@H](C)O)NC(=O)[C@H](CCCN=C(N)N)NC(=O)[C@H](Cc2c[nH]c3ccccc23)NC(=O)[C@H](Cc2ccc(O)cc2)NC(=O)[C@@H](NC(=O)[C@@H]2Cc3ccccc3CN2)CSSC1(C)C)C(N)=O (H-[Tic]CYWRT[Pen]T-NH2; disulfide 2-7)

Structure (SMILES): C[C@@H](O)[C@H](NC(=O)[C@H]1NC(=O)[C@H]([C@@H](C)O)NC(=O)[C@H](CCCCN)NC(=O)C(Cc2c[nH]c3ccccc23)NC(=O)[C@@H](Cc2ccc(O)cc2)NC(=O)[C@@H](NC(=O)[C@H]2Cc3ccccc3CN2)CSSC1(C)C)C(N)=O (stereo in doubt) [listing 1 of 2 here]
- IC50 [3]: 9.32 µM
- IC50 (Mu-type opioid receptor): 1.2 nM
- Kb (Cavia porcellus [4]): 7.94 nM

Structure (SMILES): C[C@@H](O)[C@@H]1NC(=O)[C@H](CCCCN)NC(=O)C(Cc2c[nH]c3ccccc23)NC(=O)[C@H](Cc2ccc(O)cc2)NC(=O)[C@@H](NC(=O)[C@H]2Cc3ccccc3CN2)CSSC(C)(C)[C@@H](C(=O)N[C@@H](CO)C(N)=O)NC1=O (stereo in doubt)
- Ratio [1]: 491
- Ratio [2]: 192

Structure (SMILES): C[C@@H](O)[C@H](NC(=O)[C@H]1NC(=O)[C@H]([C@@H](C)O)NC(=O)[C@H](CCCN)NC(=O)C(Cc2c[nH]c3ccccc23)NC(=O)[C@@H](Cc2ccc(O)cc2)NC(=O)[C@@H](NC(=O)[C@H]2Cc3ccccc3CN2C(=O)CN)CSSC1(C)C)C(N)=O (stereo in doubt)
- Ratio [1]: 19
- Ratio [2]: 70

Structure (SMILES): C[C@@H](O)[C@@H]1NC(=O)[C@H](CCCCN)NC(=O)C(Cc2c[nH]c3ccccc23)NC(=O)[C@H](Cc2ccc(O)cc2)NC(=O)[C@@H](NC(=O)[C@H](N)Cc2ccccc2)CSSC(C)(C)[C@@H](C(=O)N[C@@H](CC(N)=O)C(N)=O)NC1=O (stereo in doubt)
- Ratio [1]: > 77
- Ratio [2]: 6.3

Structure (SMILES): CN[C@H](Cc1ccccc1)C(=O)N[C@H]1CSSC(C)(C)[C@@H](C(=O)N[C@H](C(N)=O)[C@@H](C)O)NC(=O)[C@H]([C@@H](C)O)NC(=O)[C@H](CCCN)NC(=O)C(Cc2c[nH]c3ccccc23)NC(=O)[C@H](Cc2ccc(O)cc2)NC1=O (stereo in doubt) [listing 1 of 2 here]
- Ratio [1]: > 35
- Ratio [2]: 28

Structure (SMILES): C[C@@H](O)[C@H](NC(=O)[C@H]1NC(=O)[C@H]([C@@H](C)O)NC(=O)[C@H](CCCCN)NC(=O)C(Cc2c[nH]c3ccccc23)NC(=O)[C@@H](Cc2ccc(O)cc2)NC(=O)[C@@H](NC(=O)[C@H]2Cc3ccccc3CN2)CSSC1(C)C)C(N)=O (stereo in doubt) [listing 2 of 2 here]
- Ratio [1]: 7770
- Ratio [2]: 791

Structure (SMILES): C[C@@H](O)[C@@H]1NC(=O)[C@H](CCCCN)NC(=O)C(Cc2c[nH]c3ccccc23)NC(=O)[C@H](Cc2ccc(O)cc2)NC(=O)[C@@H](NC(=O)[C@H](N)Cc2ccccc2)CSSC(C)(C)[C@@H](C(N)=O)NC1=O (stereo in doubt) [listing 1 of 2 here]
- Ratio [1]: > 87
- Ratio [2]: 17

Structure (SMILES): C[C@@H](O)[C@H](NC(=O)[C@H]1NC(=O)[C@H]([C@@H](C)O)NC(=O)[C@H](CCCN)NC(=O)[C@@H](Cc2c[nH]c3ccccc23)NC(=O)[C@H](Cc2ccc(O)cc2)NC(=O)[C@@H](NC(=O)[C@H]2Cc3ccccc3CN2)CSSC1(C)C)C(N)=O
- IC50 [3]: 16 µM
- IC50 (Mu-type opioid receptor): 1.4 nM
- Kb (Cavia porcellus [4]): 41.7 nM

Structure (SMILES): C[C@@H](O)[C@H](NC(=O)[C@H]1NC(=O)[C@H]([C@@H](C)O)NC(=O)[C@H](CCCNC(=N)N)NC(=O)[C@@H](Cc2c[nH]c3ccccc23)NC(=O)[C@H](Cc2ccc(O)cc2)NC(=O)[C@@H](NC(=O)[C@H](N)Cc2ccccc2)CSSC1(C)C)C(N)=O
- IC50 (Somatostatin receptor): 8.452 µM
- Ratio [1]: 2530
- Ratio [2]: 4020
- Kb (Cavia porcellus [4]): 75.9 nM

Structure (SMILES): C[C@@H](O)[C@@H]1NC(=O)[C@H](CCCCN)NC(=O)C(Cc2c[nH]c3ccccc23)NC(=O)[C@H](Cc2ccc(O)cc2)NC(=O)[C@@H](NC(=O)[C@H](N)Cc2ccccc2)CSSC(C)(C)[C@@H](C(=O)N[C@@H](CO)C(N)=O)NC1=O (stereo in doubt) [listing 1 of 2 here]
- Ratio [1]: > 490
- Ratio [2]: 94

Structure (SMILES): C[C@@H](O)[C@H](NC(=O)[C@H]1NC(=O)[C@H]([C@@H](C)O)NC(=O)[C@H](CCCCN)NC(=O)[C@@H](Cc2c[nH]c3ccccc23)NC(=O)[C@H](Cc2ccc(O)cc2)NC(=O)[C@@H](NC(=O)[C@H](N)Cc2ccccc2)CSSC1(C)C)C(N)=O
- IC50 [3]: 1.15 µM
- Kb (Cavia porcellus [4]): 79.4 nM

Structure (SMILES): C[C@@H](O)[C@H](NC(=O)[C@H]1NC(=O)[C@H]([C@@H](C)O)NC(=O)[C@H](CCCCN)NC(=O)C(Cc2c[nH]c3ccccc23)NC(=O)[C@H](Cc2ccc(O)cc2)NC(=O)[C@@H](NC(=O)C(N)Cc2c[nH]c3ccccc23)CSSC1(C)C)C(N)=O (stereo in doubt)
- Activity (Cavia porcellus [5]): Agonist
- Ratio [1]: > 1590
- Ratio [2]: 254

Structure (SMILES): C[C@@H](O)[C@@H]1NC(=O)[C@H](CCCCN)NC(=O)C(Cc2c[nH]c3ccccc23)NC(=O)[C@H](Cc2ccc(O)cc2)NC(=O)[C@@H](NC(=O)[C@H](N)Cc2ccccc2)CSSC(C)(C)[C@@H](C(=O)N[C@@H](CO)C(N)=O)NC1=O (stereo in doubt) [listing 2 of 2 here]
- IC50 [3]: > 10 µM
- IC50 (Mu-type opioid receptor): 20 nM
- Kb (Cavia porcellus [4]): 575 nM

Structure (SMILES): C[C@@H](O)[C@H](NC(=O)[C@H]1NC(=O)[C@H](CC(N)=O)NC(=O)[C@H](Cc2ccc(O)cc2)NC(=O)[C@@H](NC(=O)[C@@H](N)Cc2ccccc2)CSSC1(C)C)C(N)=O
- inhibition [6]: 17%
- IC50 (Somatostatin receptor): > 100 µM

Structure (SMILES): CN[C@H](Cc1ccccc1)C(=O)N[C@H]1CSSC(C)(C)[C@@H](C(=O)N[C@H](C(N)=O)[C@@H](C)O)NC(=O)[C@H]([C@@H](C)O)NC(=O)[C@H](CCCN)NC(=O)C(Cc2c[nH]c3ccccc23)NC(=O)[C@H](Cc2ccc(O)cc2)NC1=O (stereo in doubt) [listing 2 of 2 here]
- IC50 [3]: > 10 µM
- IC50 (Mu-type opioid receptor): 284 nM

Structure (SMILES): CC(C)[C@H](NC(=O)[C@H]1NC(=O)[C@H]([C@@H](C)O)NC(=O)[C@H](CCCCN)NC(=O)[C@@H](Cc2c[nH]c3ccccc23)NC(=O)[C@H](Cc2ccc(O)cc2)NC(=O)[C@@H](NC(=O)[C@H]2Cc3ccccc3CN2)CSSC1(C)C)C(N)=O
- IC50 [3]: 2.12 µM
- IC50 (Mu-type opioid receptor): 46 nM
- Kb (Cavia porcellus [4]): 257 nM

Structure (SMILES): C[C@@H](O)[C@H](NC(=O)[C@H]1NC(=O)[C@H](CC(N)=O)NC(=O)[C@H](Cc2ccccc2)NC(=O)[C@@H](NC(=O)[C@H](N)Cc2ccc(O)cc2)CSSC1(C)C)C(N)=O
- IC50 [3]: ≥ 10 µM
- IC50 (Mu-type opioid receptor): 7470 nM

Structure (SMILES): C[C@@H](O)[C@@H]1NC(=O)[C@H](CCCCN)NC(=O)C(Cc2c[nH]c3ccccc23)NC(=O)[C@H](Cc2ccc(O)cc2)NC(=O)[C@@H](NC(=O)[C@H](N)Cc2ccccc2)CSSC(C)(C)[C@@H](C(N)=O)NC1=O (stereo in doubt) [listing 2 of 2 here]
- IC50 [3]: > 10 µM
- IC50 (Mu-type opioid receptor): 115 nM
